The record followed here is ChEMBL document CHEMBL1140550, “New 'chemical probes' to examine the role of the hFPRL1 (or ALXR) receptor in inflammation” (Bioorg Med Chem Lett, 2007).

Experiment [1] can be described thus: Inhibition of fMLP-induced human PMN migration after 45 mins. The experiment is classed as functional. To be noted: 0.75 h. An outline of the steps: (§1)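 Human polymorphonuclear neutrophils from at least three donors, exposed to compound (final DMSO 0.1%). Migration toward a gradient of IL-8 or fMLP chemo-attractant (10 nM each) followed by fluorescence. Mean IC50 reported.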

Experiment [2] in a line: Inhibition of IL8-induced human PMN migration after 45 mins. To be noted: 0.75 h. The experiment is classed as functional. In outline: as §1
Experiment [3] concerns Blood. In words: Stimulation of IL6 secretion in human whole blood after 18 hrs. It is filed as functional, tissue-based. In outline:
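Heparinized human whole blood, 50% final, preincubated with compound for 1 h at 37 °C, 5% CO2, then stimulated with IL-1β (300 pM final) for 18 h. Final DMSO 0.1%. IL-6 in supernatant/plasma measured by electrochemiluminescence immunoassay.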

Experiment [4] deals with T1, N-formyl peptide receptor 2 (Homo sapiens, UniProt P25090).
T1 sequence (P25090 whole entry): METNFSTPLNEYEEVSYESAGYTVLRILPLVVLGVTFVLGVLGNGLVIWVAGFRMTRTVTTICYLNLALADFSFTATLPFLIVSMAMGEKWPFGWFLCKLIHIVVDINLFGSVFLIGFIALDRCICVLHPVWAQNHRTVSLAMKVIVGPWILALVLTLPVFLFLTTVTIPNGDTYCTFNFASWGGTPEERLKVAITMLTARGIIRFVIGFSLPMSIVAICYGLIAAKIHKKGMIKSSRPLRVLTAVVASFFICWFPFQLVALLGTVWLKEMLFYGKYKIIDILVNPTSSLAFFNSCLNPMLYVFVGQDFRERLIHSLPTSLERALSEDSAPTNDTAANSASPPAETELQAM
In words: Agonist activity at human recombinant FPRL1 expressed in CHO cells assessed as calcium flux by aequorin based bioluminescence assay. The experiment is classed as functional, cell-based. In outline:
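EC50 from Ca2+ flux in recombinant CHO cells co-expressing human FPRL1, Gα15 protein and aequorin. Values without standard deviation are the mean of two data points.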
A general note: Calcium flux is commonly read through the fluorescence of an indicator in the cells.

Experiment [5] concerns the target T2, fMet-Leu-Phe receptor (Homo sapiens, UniProt P21462).
T2 sequence (P21462 whole entry): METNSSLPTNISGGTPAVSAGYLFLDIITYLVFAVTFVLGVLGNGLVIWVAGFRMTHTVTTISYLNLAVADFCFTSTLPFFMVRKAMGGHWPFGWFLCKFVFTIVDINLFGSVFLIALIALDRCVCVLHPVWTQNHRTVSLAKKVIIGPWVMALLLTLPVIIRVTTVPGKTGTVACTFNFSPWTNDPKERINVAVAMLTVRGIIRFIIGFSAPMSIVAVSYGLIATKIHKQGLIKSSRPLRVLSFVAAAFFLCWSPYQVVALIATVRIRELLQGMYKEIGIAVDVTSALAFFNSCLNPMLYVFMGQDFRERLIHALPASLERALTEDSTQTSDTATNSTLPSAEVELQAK
In words: Agonist activity at human recombinant FPR expressed in CHO cells assessed as calcium flux by aequorin based bioluminescence assay. It is filed as functional, cell-based. An outline of the steps:
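CHO cells stably transfected with human FPR, aequorin and Gα15 protein; EC50 derived from Ca2+ flux read by aequorin luminescence.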

Each structure is given as a SMILES string. The source made the active and inactive calls. No cut-off for these calls is given here.

A word on the IC50: it is the concentration needed to halve the response being measured. A high value points to a need for much substance. As for `CC(C)c1c(NC(=O)Nc2ccc(Cl)cc2)c(=O)n(-c2ccccc2)n1C`, the IC50 in experiment [1] came to 640 nM; in experiment [2], 240 nM. In addition, in experiment [3], the outcome was Active.
As usually defined, the EC50 is the concentration giving half of the maximal effect. As for `CCc1nc2ccccc2n1[C@@H]1CCN(C(=O)c2nc3ccc(OC)cc3[nH]2)C1`, the EC50 in experiment [4] was 1870 nM; in experiment [5], above 10000 nM.
As to `CC(C)c1c(NC(=O)Nc2ccccc2Cl)c(=O)n(-c2ccccc2)n1C`, the EC50 in experiment [4] is above 10000 nM.
